ChEMBL document CHEMBL1144781, “Identification of promiscuous small molecule activators in high-throughput enzyme activation screens” (J Med Chem, 2008)
The source made the active and inactive calls. The calls are words filed in the database; no cut-off is given here.

How the values were obtained:
[1] = biological target: T1, Caspase-2 (Homo sapiens, UniProt P42575); assay: Activation of procaspase 2 after 24 hrs
T1 sequence (P42575 whole entry): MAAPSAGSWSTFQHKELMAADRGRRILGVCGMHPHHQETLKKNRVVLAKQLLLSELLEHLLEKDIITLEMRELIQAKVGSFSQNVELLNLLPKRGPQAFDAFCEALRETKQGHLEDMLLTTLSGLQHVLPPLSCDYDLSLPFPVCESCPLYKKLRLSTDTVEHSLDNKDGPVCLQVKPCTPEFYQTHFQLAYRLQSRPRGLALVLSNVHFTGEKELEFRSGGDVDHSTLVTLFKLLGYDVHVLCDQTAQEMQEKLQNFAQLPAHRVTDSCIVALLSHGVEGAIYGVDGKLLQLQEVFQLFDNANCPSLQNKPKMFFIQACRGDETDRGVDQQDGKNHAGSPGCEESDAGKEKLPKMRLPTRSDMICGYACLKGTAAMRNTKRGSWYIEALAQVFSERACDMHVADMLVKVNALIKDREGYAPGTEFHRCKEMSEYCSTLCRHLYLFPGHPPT

[2] = biological target: T2, Caspase-3 (Homo sapiens) (UniProt P42574); assay: Activation of caspase 3 after 30 mins
T2 sequence (whole entry): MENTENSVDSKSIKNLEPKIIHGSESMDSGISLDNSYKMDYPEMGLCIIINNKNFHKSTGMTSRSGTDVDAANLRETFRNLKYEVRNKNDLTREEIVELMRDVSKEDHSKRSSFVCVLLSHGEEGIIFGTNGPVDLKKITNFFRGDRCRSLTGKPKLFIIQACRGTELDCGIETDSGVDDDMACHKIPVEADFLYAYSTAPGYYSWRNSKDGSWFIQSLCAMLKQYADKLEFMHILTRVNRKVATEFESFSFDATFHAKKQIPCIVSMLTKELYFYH

[3] = biological target: T3, Caspase-2 (Homo sapiens) (UniProt P42575); assay: Increase in procaspase 2 activity after 30 mins in presence of surfactant CHAPS
T3 sequence (whole entry): T1 sequence (P42575 whole entry)
In short: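 Procaspase-2 was preincubated with compound for a short time (30 min) in CHAPS-containing buffer. Ac-VDVAD-pNA cleavage was then followed by absorbance at 405 nm.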

[4] = biological target: T3, Caspase-2 (Homo sapiens); assay: Increase in procaspase 2 activity after 16 hrs in presence of surfactant CHAPS
In short: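 Procaspase-2 was incubated with compound for 16 h in buffer containing CHAPS. Activity was then read by adding Ac-VDVAD-pNA substrate and monitoring absorbance at 405 nm.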

[5] = Activation of procaspase 2 in presence of BSA
[6] = Activation of alkaline phosphatase after 30 mins

EC50 [1]	Activity [2]	SMILES	other results
66 µM		CCCCCCCCCCNC(=O)CCC	
50 µM		Cc1cc(NNC(=O)C(c2ccccc2)c2ccccc2)c2ccc(C)c(C)c2n1	
25 µM	Active	CN(C)CCNC(=O)COc1ccc(C23CC4CC(CC(C4)C2)C3)cc1	Activity [3]: inactive; Activity [4]: Active
	Active	C[C@@H](CCC(=O)NCCC[N+](C)(C)CCCS(=O)(=O)[O-])[C@H]1CC[C@H]2[C@@H]3[C@H](O)C[C@@H]4C[C@H](O)CC[C@]4(C)[C@H]3C[C@H](O)[C@]12C	Activity [5]: inactive
8.5 µM	Active	NCCCNCCCCNCCCN [SPERMINE]	
50 µM	Active	NCCCNCCNCCCN	Activity [6]: Active
25 µM	Active	CC1CCCN(CC(O)COc2ccc(C34CC5CC(CC(C5)C3)C4)cc2)C1 (stereo unspecified)	

SMILES	EC50 [1]	Activity [2]	other results
CCCCCCCCCCCCCCCC[n+]1ccccc1	21 µM		
